HNF4A DNA FP: change in binding of human HNF4 alpha to DNA. actives 0.3% (n = 360,000). HNF4a-FITC DNA binding, fluorescence polarization, 1 h. AID 1224865. activity change, % at 10 µM. P41235; in the data active = activity change above about 30%, passing the limit was not always enough
IDE cell activ: activators of human insulin-degrading enzyme in cells; P14735; HEK cells, FAbeta-B cleavage, fluorescence polarization; 0% vehicle, 100% cell-free pure enzyme wells; activation, % at 5.96 µM; actives 0.073% (n = 340,000);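 active = activation above the mean of all tested compounds plus 3 SD, set per screening campaign, cut at about 17% in these data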
Target sequence (P14735 whole entry, looked up): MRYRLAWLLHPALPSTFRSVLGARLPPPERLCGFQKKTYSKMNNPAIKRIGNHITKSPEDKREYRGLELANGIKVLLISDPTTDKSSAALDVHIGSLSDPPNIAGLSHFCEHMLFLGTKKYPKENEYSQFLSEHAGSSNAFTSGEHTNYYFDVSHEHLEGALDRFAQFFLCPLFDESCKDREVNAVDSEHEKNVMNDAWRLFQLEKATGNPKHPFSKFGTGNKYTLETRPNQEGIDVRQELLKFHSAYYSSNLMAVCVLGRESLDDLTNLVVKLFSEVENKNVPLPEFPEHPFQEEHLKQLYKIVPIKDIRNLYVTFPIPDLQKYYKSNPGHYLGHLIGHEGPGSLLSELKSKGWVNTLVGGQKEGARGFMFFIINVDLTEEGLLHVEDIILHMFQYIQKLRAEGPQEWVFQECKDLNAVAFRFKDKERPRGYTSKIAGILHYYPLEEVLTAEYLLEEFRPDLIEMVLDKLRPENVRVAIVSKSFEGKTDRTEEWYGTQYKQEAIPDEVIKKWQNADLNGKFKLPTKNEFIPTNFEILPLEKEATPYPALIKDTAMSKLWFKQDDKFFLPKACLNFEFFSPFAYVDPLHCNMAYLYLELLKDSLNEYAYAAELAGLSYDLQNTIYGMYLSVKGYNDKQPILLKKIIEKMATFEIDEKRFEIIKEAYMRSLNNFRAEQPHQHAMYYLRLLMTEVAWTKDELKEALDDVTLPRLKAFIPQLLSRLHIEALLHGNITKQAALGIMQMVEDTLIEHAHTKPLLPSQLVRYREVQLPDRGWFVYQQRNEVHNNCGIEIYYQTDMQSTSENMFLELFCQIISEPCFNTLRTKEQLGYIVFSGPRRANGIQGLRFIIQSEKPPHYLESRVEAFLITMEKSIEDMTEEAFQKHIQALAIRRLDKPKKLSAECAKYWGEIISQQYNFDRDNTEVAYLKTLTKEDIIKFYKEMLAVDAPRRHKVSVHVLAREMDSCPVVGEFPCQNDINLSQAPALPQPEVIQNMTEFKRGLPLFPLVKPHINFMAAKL
TPT1 inh: inhibitors of Candida albicans tRNA 2'-phosphotransferase TPT1 | actives 0.81% (n = 300,000) | recombinant caTPT1, FP RNA substrate dephosphorylation | inhibition, % at 5 µM;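 active = inhibition above the mean of all tested compounds plus 3 SD, set per screening campaign, cut at about 24% in these data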;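 also: plate controls were DMSO alone for no effect and ferristatin control at 100 nM for full effect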
IDE cell inh: inhibits human insulin-degrading enzyme in HEK cells. FAbetaB cleavage, fluorescence polarization. inhibition, % at 5.59 µM. actives 0.41% (n = 320,000);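 active = percent inhibition above the average of all tested compounds plus 3 SD, set per screening campaign, cut at about 16% in these data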;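 also: IDE supplied by intact live HEK cells; FP after avidin binding of uncleaved biotin substrate so inhibition keeps polarization high; 0% = DMSO wells and 100% = 60 µM reference IDE inhibitor Ii1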
Rpn11 block: blocks the human proteasome subunit Rpn11 | human 26S proteasome, Ub4-pepOG fluorescence polarization; 20S core pre-blocked with epoxomicin | O00487 | actives 0.59% (n = 360,000) | AID 588493 | inhibition, % at 20 µM;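 active = inhibition at 20 µM, scaled to each plate's controls, above about 33%, limit read from the data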
CSN deneddyl inh: blocks human CSN-mediated cullin deneddylation; Purified CSN, SCF-Nedd8-OG deneddylation, fluorescence polarization; inhibition, % at 12.5 µM; actives 0.38% (n = 360,000);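 active = pattern-corrected inhibition above about 35%, with an unprinted fluorescence ratio check between 0.5 and 1.5, limit read from the data, passing the limit was not always enough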;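 also: 0% = enzyme with substrate and 100% = substrate without enzyme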
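Assay system: purified human Csn5 enzyme expressed in HEK293T cells; Input: 0.24 nM Csn5 enzyme, final concentration; Reagent: 10 nM SCFSkp2-Nedd8OG; Compound dosing: 12.5 µM single point; Times: reaction 90 min, room temperature; Technique: fluorescence polarization readout.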
CSN5 deneddyl: Csn5 (human) deneddylation inhibition, single-concentration validation | Csn5 deneddylation of SCF-Nedd8OG, fluorescence polarization, 90 min | shares compounds with CSN deneddyl inh | AID 720654 | actives 62% (n = 540) | inhibition, % at 16.6 µM; in the data active = inhibition above about 50%;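 also: 0% = DMSO with enzyme and 100% = no enzyme wells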
MMP2 cntr CSN: counter-screen for CSN deneddylation inhibitors: human MMP-2 inhibition; actives 33% (n = 540); shares compounds with CSN deneddyl inh; recombinant MMP-2, FRET substrate fluorescence, 60 min; inhibition, % at 16.6 µM;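 active = corrected plate-normalized z-score of 5 or more, or -5 or less, or inhibition of 15% or more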;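 also: plate controls were DMSO wells with enzyme for no effect and buffer wells lacking MMP-2 for full effect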
Thrombin counter: thrombin (bovine) inhibition, counter-screen for CSN hits; shares compounds with CSN deneddyl inh; bovine thrombin cleavage of Ub4-pepOG, fluorescence polarization; inhibition, % at 16.6 µM; actives 49% (n = 540);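 active = inhibition at or above a set limit, with a fluorescence interference ratio between 0.5 and a set maximum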
HNF4A confirm: change in binding of human HNF4 alpha to DNA, retest; shares compounds with HNF4A DNA FP; HNF4A-FITC DNA binding, fluorescence polarization, 1 h; activity change, % at 12.5 µM; actives 99% (n = 210); AID 1224897; call rule not given here
Numbers without * were called inactive; · = not tested or not shown. A selection: hits, their analogues and other compounds. The true share with any hit is near 1.7%.

SMILES	HNF4A DNA FP	IDE cell activ	TPT1 inh	IDE cell inh	Rpn11 block	CSN deneddyl inh	HNF4A confirm	others
C#CCOCCOCCOCCNc1nc(N2CCN(C(=O)[C@H](CCCCN)n3cc(CN)nn3)CC2)nc(N2CCN(C(=O)[C@H](CCCCN)n3cc([C@@H](N)[C@H](C)CC)nn3)CC2)n1	96.0*	-7.6	·	-2.4	31.6	98.7*	98.9*
Oc1c(Br)cc(Br)c2cccnc12	2.3	2.5	·	·	33.6	-4.0	·
O=C1CC(=O)N(C2CCCCC2)C(=O)N1c1ccccc1S(=O)(=O)Oc1ccccc1	64.9*	·	·	·	·	24.1	40.7*
O=C(O)c1ccc(-n2cccc2/C=C2/SC(=O)N(CC(=O)N3CCCC3)C2=O)cc1	-55.2	5.8	3.8	2.8	17.0	43.4*	·	MMP2 cntr CSN=30.8*;Thrombin counter=10.8
COC(=O)c1ccc(CNC(=O)COC(=O)c2ccc(N(C)C)cc2)cc1	-0.3	-0.6	3.3	1.8	-2.5	3.9	·
COc1ccc(C(=O)N2CCCCC2c2cc(C(=O)NCc3cccnc3)no2)cc1 (stereo not given)	-2.1	·	·	·	-3.4	4.3	·
COc1cc2sc3ccc(-c4ccc(N(C)C)nc4)cc3c(=O)c2cc1OC	·	·	-7.0	3.0	·	·	·
O=C(Cn1cc(/C=N/NC(=O)c2cccc3ccccc23)c2ccccc21)Nc1ccc(F)cc1	45.9*	-4.4	-3.1	-3.2	·	15.7	90.1*
Nc1cc2c(cc1Cl)-c1ccc([N+](=O)[O-])cc1C2=NO	50.7*	-6.0	·	·	30.0	18.9	51.8*
COCCNC(=O)c1cc(-c2ccccc2)sc1N	54.7*	·	·	·	·	28.7	85.2*
CCOC(=O)N1CCC2(CC1)C(C#N)=C(N)Oc1c2sc2nc(C)cc(C)c12	-1.5	-7.9	2.3	-0.4	1.6	-3.5	·
CCOc1ccc(CNC(=O)C2CCN(c3nnc(C)c4c(C)n(-c5ccc(C)cc5)nc34)CC2)cc1	45.2*	9.8	14.5	-0.3	·	34.5	49.8*
CC(C)NC(=S)N(CCc1ccncc1)C(C)C	0.8	1.2	-3.6	-1.4	1.2	-3.1	·
CCN(C(=O)COC(=O)/C(C#N)=C/c1ccc(N(C)C)cc1)C1CCS(=O)(=O)C1 (stereo not given)	46.3*	-1.5	·	2.5	19.9	9.8	71.3*
Cc1nn(-c2ccccc2)c(Cl)c1/C=C1\C(=O)N(C)C(=S)N1C	1.3	0.9	2.6	-3.0	1.1	11.9	·
Cn1c(=O)c(S(=O)C2CCCCC2)c(O)c2ccccc21 (stereo not given)	0.0	-0.7	-2.5	0.5	-7.3	2.5	·
Cc1cccc(N=Cc2ccccc2O)c1C	-0.7	·	·	·	-1.0	0.8	·
CCN(CC(=O)Nc1ccc(NC(C)=O)cc1)C(=O)C1COc2ccccc2O1 (stereo not given)	0.0	3.5	0.6	5.3	-8.7	7.5	·
O=C(O)c1ccc(-n2cccc2/C=C2/NC(=O)N(c3ccccc3)C2=O)cc1	-64.4	2.9	-0.9	6.9	35.2	36.2*	·	CSN5 deneddyl=71.0*;MMP2 cntr CSN=20.3*;Thrombin counter=-21.4
CN(C)c1ccc(/C=N/NC(=O)c2cc(-c3ccc4c(c3)OCO4)n[nH]2)cc1	47.4*	0.1	-2.5	2.0	·	41.7*	59.4*
COc1ccccc1CN(Cc1cc2cc(C)ccc2[nH]c1=O)Cc1nnnn1Cc1ccco1	12.9	5.2	14.0	8.5	26.0	23.4	·
O=C(O)c1cc(-c2ccc(/C=C3\NC(=O)N(c4ccccc4)C3=O)o2)ccc1Cl	-17.6	4.6	-4.4	5.3	-3.4	24.3	·
Cc1n(-c2ccccc2)c2ccc(Cl)cc2[n+]1CCO	0.8	6.5	-0.5	1.7	1.5	6.7	·
CCOC(=O)C(Cc1c[nH]c2cc([N+](=O)[O-])ccc12)(NC(C)=O)C(=O)OCC	-0.9	-6.0	·	·	-3.2	8.3	·
CN(C)c1ccc(C=C2C=C(c3ccccc3)OC2=O)cc1	55.3*	·	·	·	11.9	18.6	48.8*
SMILES	HNF4A DNA FP	IDE cell activ	TPT1 inh	IDE cell inh	Rpn11 block	CSN deneddyl inh	HNF4A confirm	others
O=C(N/N=C/c1cccnc1)c1cccc(NC(=O)c2ccc(Cl)cc2)c1	89.6*	-7.3	2.9	8.4	52.0*	109.6*	172.7*
COC(=O)c1ccc(COC(=O)C(NC(=O)Cc2ccccc2)C(C)C)cc1 (stereo not given)	2.5	5.6	·	·	-0.1	-2.8	·
CCOC(=O)/C=c1\s/c(=C(\C#N)C(N)=O)n(-c2ccccc2)c1=O	1.8	-3.1	4.6	12.6	-3.9	-1.1	·
Cc1ccc(S(=O)(=O)Cc2ccc(C(=O)O)o2)cc1	-24.3	-1.9	2.1	0.8	-5.3	35.5*	·	CSN5 deneddyl=64.3*;MMP2 cntr CSN=22.2*;Thrombin counter=6.3
Cc1ccc(/C=C2/Sc3ccc(C(=O)NCc4ccccn4)cc3NC2=O)cc1	72.0*	-6.0	20.7	2.4	·	61.1*	57.6*
CCN(CC)CCNC(=O)/C(=C/c1cn(C)c2ccccc12)NC(=O)c1ccc(OC)c(OC)c1	-5.6	2.5	-0.3	1.8	-0.4	-0.5	·
CCS(=O)(=O)N1N=C(c2ccccc2)CC1c1ccc2nccnc2c1 (stereo not given)	53.4*	-2.5	-0.1	3.9	-1.1	19.3	75.3*
CC/C(=C\c1oc2cc3ccccc3cc2[n+]1CC)Nc1ccccc1	50.7*	0.8	6.2	-1.7	7.9	-2.0	88.3*
CC(=O)NN1C(=O)/C(=C\c2ccc(Cl)cc2)SC1=S	4.5	0.4	-1.2	2.1	3.7	-1.8	·
CN1C(=O)/C(=C/C=C2\SCCN2C)N(C)C1=S	119.2*	-11.0	·	·	·	74.0	143.0*
O=C(N/N=C\C=C\c1ccc(Br)cc1)c1ccc2c(c1)OCO2	49.7*	-2.2	-0.3	9.6	116.3*	49.3*	61.9*
CCC(CO)Oc1cc(NC(=O)c2ccc(F)cc2)c2ncn(C(C)C)c2c1 (stereo not given)	-0.3	1.9	·	3.1	-5.3	2.7	·
Cc1ccc(C)c(S(=O)(=O)Nc2ccc3oc(C)c(C(=O)O)c3c2)c1	-30.6	-1.0	-2.0	-5.1	-6.0	40.1*	·	CSN5 deneddyl=52.8;MMP2 cntr CSN=12.2;Thrombin counter=7.0
Cc1nc(CSc2nsc(/C=C/N(C)C)c2C#N)cs1	70.2*	-6.9	·	·	·	44.9*	62.0*
